High-throughput results: PubChem, The Scripps Research Institute Molecular Screening Center
SIAE inh: blocks human sialic acid acetylesterase | AID 1053197 | inhibition, % at 9.66 µM | 370,000 compounds, 0.69% hits | Q9HAT2 | SIAE FP-Rh probe binding, fluorescence polarization;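 active means inhibition above a cutoff: mean of compounds within the control limits plus 3 SD of those, cut at about 17% in these data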;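 further: 0% = plate median of compound wells and 100% = probe without SIAE protein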
HTRA1 inh: blocks human HTRA1 serine peptidase; 340,000 compounds, 0.5% hits; inhibition, % at 5.96 µM; recombinant HTRA1, FP-rhodamine activity-based probe, fluorescence polarization; in the data active means inhibition above about 36%;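 further: 0% = enzyme with DMSO and 100% = wells lacking enzyme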
rCAG binder: molecules binding r(CAG) RNA repeats; 370,000 compounds, 1.3% hits; r(CAG) RNA repeat, TO-PRO-1 dye displacement fluorescence; AID 651821; inhibition, % at 3 µM;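 active means inhibition above the plate cutoff, the mean of all test compounds on that plate plus 3 SD, cut at about 35% in these data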;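 further: 0% = DMSO alone and 100% = 100 µM mitoxantrone as full dye displacement; higher means more dye released from RNA so lower well fluorescence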
PRMT1 inh: blocks human protein arginine methyltransferase 1; Q99873; inhibition, % at 2.79 µM; recombinant PRMT1, activity-based probe fluorescence polarization; 370,000 compounds, 1.3% hits;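 active means inhibition above about 21% made by adding two undisclosed values, limit read from the data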
Target sequence (Q99873 whole entry, looked up): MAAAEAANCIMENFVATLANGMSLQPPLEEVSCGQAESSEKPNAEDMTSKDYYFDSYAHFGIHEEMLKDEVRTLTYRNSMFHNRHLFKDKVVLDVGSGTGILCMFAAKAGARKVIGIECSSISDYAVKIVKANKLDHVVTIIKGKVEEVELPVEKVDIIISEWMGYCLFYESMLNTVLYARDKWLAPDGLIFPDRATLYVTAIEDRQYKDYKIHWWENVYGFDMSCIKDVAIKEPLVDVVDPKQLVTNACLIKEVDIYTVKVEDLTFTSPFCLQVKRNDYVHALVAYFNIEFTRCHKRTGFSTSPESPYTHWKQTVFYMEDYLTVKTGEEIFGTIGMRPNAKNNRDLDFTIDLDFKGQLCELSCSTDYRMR
TCR-CD3 inh: inhibitors of human TCR-CD3 interaction. TAMRA-labeled TCR probe fluorescence, biochemical. inhibition, % at 9.4 µM. 360,000 compounds, 0.37% hits; in the data active means inhibition above about 19%;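 further: recombinant mutant TCR 2C K166C tagged with TAMRA read by polarization; 0% = receptor in buffer alone and 100% = receptor with positive control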
mABHD4 FP: inhibitors of mouse ABHD4; Q8VD66; purified mABHD4, FP-Rh probe fluorescence polarization; inhibition, % at 8.92 µM; 370,000 compounds, 0.54% hits;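 active means inhibition exceeding the mean over every tested compound plus 3 SD, cut at about 30% in these data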;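 further: 0% = plate median of compound wells and 100% = S159A mutant with DMSO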
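Assay system: mouse ABHD4 enzyme, wild type / Also added: fluorescent activity-based probe FP-Rh / Doses: single nominal dose of 8.92 µM, 0.89% DMSO final / Timing: 45 min compound pre-incubation plus 60 min probe step, 25 °C / Signal: FP readout, ex 525 nm / em 598 nm / Control set: S159A mutant/DMSO as 100%, compound-well median as 0%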
PRMT1 confirm: confirmation of human PRMT1 inhibitors. AID 687036. recombinant His-PRMT1, activity-based probe fluorescence polarization. shares compounds with PRMT1 inh. 3,300 compounds, 42% hits. inhibition, % at 2.79 µM;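 active means mean inhibition across replicates above the hit cutoff derived for the earlier primary screen, cut at about 22% in these data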
Numbers without * were called inactive; . = no result given. An excerpt weighted towards active compounds, which were near 3.5% of everything screened.

SMILES	SIAE inh	HTRA1 inh	rCAG binder	PRMT1 inh	TCR-CD3 inh	mABHD4 FP	PRMT1 confirm
O=C(NC1CCCC1)c1sc(=S)n2c1[nH]c(=O)c1ccccc12	-9	7	14	-3	7	12	.
COc1ccccc1NC(=S)NNC(=O)c1ccccc1	8	-5	2	-2	6	7	.
CC(=O)Nc1c(O)nc(SCC(=O)Nc2ccc(C(C)=O)cc2)[nH]c1=O	-1	-1	2	59*	11	-3	19
CC(C)(C)c1csc(NC(=O)Cn2cnc3ccccc3c2=O)n1	0	-6	0	29*	10	0	0
O=C(CSc1ccc(-c2cccs2)nn1)c1cccs1	-3	-4	6	28*	-2	0	5
Cn1cccc1C(=O)N1CCN(S(=O)(=O)c2ccc(F)cc2)CC1	-2	.	5	-2	.	-1	.
C=CCN1C(=O)[C@@H](CC(=O)N2CCN(C(=O)C3CC3)CC2)[C@]2(C(=O)OC)CCCCC=C12	3	.	7	0	.	5	.
NC(=O)CN1C(=O)/C(=c2\sc3nc(=O)c(Cc4ccccc4)nn3c2=O)c2ccccc21	-1	.	6	45*	-5	-7	40*
Cc1cc(C)nc(SSc2nc(C)cc(C)n2)n1	0	5	-1	89*	-4	15	82*
COc1ccc(/C=N/N2C(C)CCCC2C)cc1O (stereo not drawn)	7	10	-1	-3	-2	0	.
CC1CCCN(C(=O)c2nn(C)c3c2CSc2ccccc2-3)C1 (stereo not drawn)	4	-5	1	31*	-13	3	37*
CC(=O)Nc1c(O)c2ccccc2[nH]c1=O	2	7	-4	36*	2	2	13
O=C(/C=C/NNC(=O)c1ccc(Cl)cc1)c1ccccc1	6	24	8	-4	12	1	.
CCN(C(=O)C(C)N1C(=O)/C(=C/c2ccco2)SC1=S)C1CCS(=O)(=O)C1 (stereo not drawn)	2	23	33	26*	2	21	6
O=[N+]([O-])c1cccc(SSc2cccc([N+](=O)[O-])c2)c1	3	2	3	83*	-5	2	95*
Cc1ccc(-c2cc(-c3ccc(F)cc3)c(C#N)c(N)n2)o1	-10	17	4	46*	-2	7	20
CCOc1ccc(N2C(=O)CC(NC3CCN(C(=O)c4ccc(F)cc4)CC3)C2=O)cc1 (stereo not drawn)	4	-1	-5	53*	-3	0	5
CC[C@H]1OC(=O)[C@H](C)[C@@H](O[C@H]2C[C@@](C)(OC)[C@@H](O)[C@H](C)O2)C(C)[C@@H](O[C@@H]2O[C@H](C)C[C@H](N(C)C)[C@H]2O)[C@](C)(O)C[C@@H](C)CN(C)[C@H](C)[C@@H](O)[C@]1(C)O (stereo partly drawn)	2	.	1	6	.	-1	.
CC(=O)Nc1ccc(C(CCCc2ccccc2)C2=CCCCC2)cc1 (stereo not drawn)	-9	.	3	2	.	-22	.
NC(=O)C1CCN(C2CC(=O)N(Cc3cccs3)C2=O)CC1 (stereo not drawn)	-4	12	-2	74*	-2	7	0
CC(C)[N+]1=C2C=CC=CC=C2SC12C([N+](=O)[O-])=CC(=[N+]([O-])[O-])C=C2[N+](=O)[O-] (stereo not drawn)	0	14	13	37*	-3	6	14
COc1cc(Cl)ccc1NC(=S)N(CCCN1CCOCC1)Cc1cn(C)c2ccccc12	0	-5	2	34*	-9	10	37*
COc1ccc(N2C(=O)CC(Sc3ccccc3C(=O)O)C2=O)c([N+](=O)[O-])c1 (stereo not drawn)	1	3	16	100*	-3	8	55*
COC(=O)N/N=C\c1cccc(OC(=O)c2cccs2)c1	-3	.	-4	-2	-3	1	.
CC1(C)C2CCC(CN=C(N)CSS(=O)(=O)O)C1C2 (stereo not drawn)	1	1	1	88*	-8	-12	69*
SMILES	SIAE inh	HTRA1 inh	rCAG binder	PRMT1 inh	TCR-CD3 inh	mABHD4 FP	PRMT1 confirm
COC(=O)[C@]12C[C@H](CC(=O)NCC34CC5CC(CC(C5)C3)C4)C(=O)N(CCc3ccc(OC)c(OC)c3)C1=C[C@H](C(C)(C)C)O[C@@H]2C	3	.	9	3	.	2	.
O=C(OCc1cn(Cc2c(F)cccc2F)nn1)N1CCOCC1	6	.	1	0	.	1	.
C=CCN1C(=O)[C@@H](CC(=O)NCC23CC4CC(CC(C4)C2)C3)[C@]2(C(=O)OCC)CCCCC/C=C/12	3	.	8	8	.	5	.
Cc1ccc(-c2cc(-c3ccc(Cl)cc3)c(C#N)c(N)n2)o1	-2	14	23	42*	-5	5	63*
CC(=O)Nc1ccc(SCC(=O)NCC2(N3CCCCC3)CCCCC2)cc1	-1	-1	13	41*	-4	1	37*
Cc1ccc(C)c(S(=O)(=O)Nc2ccc3scnc3c2)c1	0	-3	3	35*	9	-3	7
COc1ccccc1CNc1ncc(-c2ccc(F)cc2)n1C	1	-5	-1	1	3	5	.
COc1ccccc1C=NNC(=O)CSc1nc2ccccc2n1Cc1ccc(Cl)cc1	-12	.	10	-2	.	-12	.
O=C(NCCCc1ccccc1)O[C@@H]1CC[C@@]23CCCN2C(=O)CCC[C@H]3C1	-1	.	.	-3	.	3	.
COc1cccc(C(=O)N(CCN2CCOCC2)Cc2ccc(OC)c(OC)c2)c1	1	.	1	-4	.	-1	.
Cc1ccccc1CN1CCCCC(NC(=O)c2ccccc2C(F)(F)F)C1=O (stereo not drawn)	1	.	0	0	.	4	.
C=C(C)/C=C1/CN(Cc2ccc3c(c2)OCO3)C(=N)N1C(=O)OCc1ccccc1	7	.	11	6	.	-6	.
Cc1ccc(-c2nc(N)sc2CC(=O)OCC(=O)NC2CCCC(C)C2C)cc1 (stereo not drawn)	-6	-9	12	1	3	6	.
O=C1Nc2ccccc2S/C1=C/NCc1ccccc1Cl	13	2	0	20	0	1	.
CC(=O)Nc1ccc(Sc2ccc([N+](=O)[O-])o2)cc1	-6	-6	1	34*	1	6	36*
O=C(CSc1nnc(-c2cnccn2)n1-c1ccccc1)Nc1ccc2c(c1)OCCO2	9	.	1	-4	.	3	.
CN1CCC(CNC(=O)Nc2csc3ccccc23)CC1	2	.	2	42*	-8	3	-1
CCNC(=O)CCc1nc(-c2ccc(C(C)C)cc2)no1	2	.	.	3	.	-8	.
CCCC1CCC2(CCCN2CCOC(=S)Nc2ccccc2)CC1 (stereo not drawn)	3	.	.	15	.	-1	.
O=C(/C=C/c1ccco1)Nc1cc(Cl)ccc1C(=O)O	-9	-11	20	25*	2	-8	9
COc1ccc(N/C=C2/Sc3ccccc3NC2=O)cc1	6	9	-1	33*	1	5	30*
CC(C)(C)c1ccc(C(=O)Nc2cc(Cl)c(F)cc2C(=O)O)cc1	-21	.	.	6	.	-44	.
